Tested on: MS2 coat protein
Test: apparent Kd, MS2 coat protein; higher = weaker binding; RNA-MaP array; FMN 200 µM where present
Procedure, shortened: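 Stalled E. coli RNA polymerase transcribed each design on Illumina sequencing-chip clusters. The clusters were titrated with SNAP-549-labelled MS2 coat protein, starting at 0.7 or 1.5 nM and doubling up to 3 µM, first without ligand and then with constant ligand, in 100 mM Tris-HCl pH 7.5, 80 mM KCl, 4 mM MgCl2, BSA, DTT, yeast tRNA and Tween-20. Green signal was normalised to red-channel RNA signal and to the control-cluster median Fmax. The apparent Kd is the median of filtered binding-curve fits made for each cluster.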

[1] = designed as: ON switch for flavin mononucleotide, no ligand
[2] = ligand present: flavin mononucleotide, designed as: ON switch for flavin mononucleotide
[3] = designed as: OFF switch for flavin mononucleotide, no ligand
[4] = ligand present: flavin mononucleotide, designed as: OFF switch for flavin mononucleotide

Row | Sequence | apparent Kd [1] [nM] | apparent Kd [2] [nM] | apparent Kd [3] [nM] | apparent Kd [4] [nM]
1 | UGGUACAUGGGAGGAUAUCCUCAAACAUGAGGAUCACCCAUGUAAAAUUAUAAGCCGAAAGGCAUGGAGAAGGCCCAUGUACCU | 119 | 17 |  | 
2 | UGGUACAUGGGAGGAUAUGGGUAGAUAACAUGAGGAUCACCCAUGUUAAGAAAUGCCGAAAGGCACUAGAAGGCCCAUGUACCU | 637 | 46.7 |  | 
3 | UGGUACUAAGGAGGAUAUGGGAAGAUACAUGAGGAUCACCCAUGUUUAAGAAUGCCGAGAGGCAACUAGAAGGCCCUAGUACCU | 415 | 21.9 |  | 
4 | UGGUACUACGGAGGAUAUCAUGUAGAUACAUGAGGAUCACCCAUGUCGUACGAGAGUACGGAGAUUGAGAAGGCCGUAGUACCU | 30.5 | 15.1 |  | 
5 | UGGUACUAGGGAGGAUAUGGGAAGAUACAUGAGGAUCACCCAUGUUUAAGAAUGCCGAGAGGCAACUAGAAGGCCCUAGAACCU | 406 | 19.7 |  | 
6 | UGGUACUAGGGAGGAUAUGGGAAGAUACAUGAGGAUCACCCAUGUUUAAGAAUGCCGAGAGGCAACUAGAAGGCCCUAGUAUCU | 382 | 18.9 |  | 
7 | UGGUACUAGGGAGGAUAUGGGAAGAUACAUGAGGAUCACCCAUGUUUAAGAAUGCCGAGAGGCAACUAGAAGGCCCUCGUACCU | 432 | 20.1 |  | 
8 | UGGUACUAGGGAGGAUAUGGGAAGAUACAUGAGGAUCACCCAUGUUUAAGAAUGCCGAGAGGCAACUAGAAGGCGCUAGUACCU | 710 | 90.9 |  | 
9 | UGGUACUAGGGAGGAUAUGGGAAGAUACAUGAGGAUCACCCAUGUUUAAGAAUGCCGCGAGGCAACUAGAAGGCCCUAGUACCU | 398 | 19.6 |  | 
10 | UGGUACUAGGGAGGAUAUGGGAAGAUACAUGAGGAUCACCCAUGUUUAAGAAUGUCGAGAGGCAACUAGAAGGCCCUAGUACCU | 504 | 19.4 |  | 
11 | UGGUACUAGGGAGGAUAUGGGUAGAUACAUGAGGAUCACCCAUGUUUAAGAAUGCCGAGAGGCAACUAGAAGGCCCUAGUACCU | 549 | 319 |  | 
12 | UGGUGACGUUUCUUCUCGACAUGAGGAUCACCCAUGUAGACAGAGGAUAUCCGAGUUGCCAAUAAGGAGAAGGCUGACUGCGAA |  |  | 6.61 | 10.2
13 | UGGUUGCGAGUAGGAUAUGGUGUUUUUGUUUGGUUAGAAGGGUUCGUGAUUGUGACAUGAGGAUCACCCAUGUGUGUUGUUGUU | 63.6 | 70.5 |  | 
14 | UGUAUAUAGGCAGGAUAUACAUGAAUAUAUAUGAUGUAGUAUGAUGUAACAUGAGGAUCACCCAUGUAGAAGGGCCAGUAUAUA |  |  | 45.3 | 129
15 | UGUAUGGACAGAGGAUAUACCGAUAGGAUCUACUAUCGAAGAAUCCUCACAUGAGGAUCACCCAUGUAGAAGGCUGUCCAUACU |  |  | 41.3 | 665
16 | UGUAUGGACAGAGGAUAUGCCGAUAGGAUUUACUAUCGAAGAAUCCUCACAUGAGGAUCACCCAUGUAGAAGGCUGUCCAUACU |  |  | 8.14 | 38.4
17 | UGUCCAUAGCAGAAGGACAUAAAUAACCAUGAAAACAUGAGGAUCACCCAUGUAGGAUAUGCUAUGGACUAAGAGCGAAAGCUC |  |  | 5.38 | 17.8
18 | UGUCGGAAGUAGAAGGGUAUGACAUGAGGAUCACCCAUGUGAUUUGGGUAUACAGGAUAUGCUUAUAUAUAUGAUUAAAUUAUU |  |  | 451 | 248
19 | UGUCGGAGCAGAGGAUAUUACAUGAGGAUCACCCAUGUAUAAACCAAUAGCUGGAAACAGCAAUGUAAGAAGGCUGCUCCGACA |  |  | 5.28 | 10.1
20 | UGUCGGAGCAGAGGAUAUUACAUGAGGAUCACCCAUGUAUGAACCAAUAGCUGGAAACAGCAAUGAAAGAAGGCUGCUCCGACA |  |  | 5.38 | 5.13
21 | UGUCGGAGCAGAGGAUAUUACAUGAGGAUCACCCAUGUAUGAACCAAUAGCUGGAAACAGCAAUGUAAGAAGGAUGCUCCGACA |  |  | 7.14 | 31.4
22 | UGUCGGAGCAGAGGAUAUUACAUGAGGAUCACCCAUGUAUGAACCAAUAGCUGGAAACAGCAAUGUAAGAAGGCUGCUCCGUCA |  |  | 11.9 | 167
23 | UGUCGGAGCAGAGGAUAUUACAUGAGGAUCACCCAUGUAUGAACCAAUAUCUGGAAACAGCAAUGUAAGAAGGCUGCUCCGACA |  |  | 7.16 | 47.3
24 | UGUCUAUUUGAAGGAUAUCUAAGCAUAAACCAGAGAGAAGGUCAAUUAUACAUGAGGAUCACCCAUGUUGAGAUUAAUGGGUUU |  |  | 20.5 | 26.4
25 | UGUGCGUUGAUCUUCGAUCGGAGUACAUGAGGAUCACCCAUGUAGGAUAUUCAAAGACGCAGAUAGAAGAAGGACAUCGGUUUC |  |  | 10.6 | 9.43
26 | UGUGGGAGCAGAGGAUAUUACAUGAGGAUCACCCAUGUAUGAACCAAUAGCUGGAAACAGCAAUGUAAGAAGGCUGCUCCGACA |  |  | 13 | 165
27 | UGUGGUGAAGUAGGAUAUCAACACACAUGAGGAUCACCCAUGUUAGAUGUGGAUGUUGUAUGUUAUGAGAAGGACUUCGGUGCG |  |  | 23.6 | 89

Row | Sequence | apparent Kd [1] [nM] | apparent Kd [2] [nM] | apparent Kd [3] [nM] | apparent Kd [4] [nM]
28 | UGUGGUGGUCAGGAUAUAAAUUGCGCCUGACGCUUAGAAGGGACUACAUGAGGAUCACCCAUGUGAGAGCUUCA |  |  | 16.4 | 15.9
29 | UGUGUCUGUAGAGGAUAUCCGGGCGUUCGGCUAGGAGAAGGCUGCAACACAUGAGGAUCACCCAUGUAGGUUGUGUCUCCCUAC |  |  | 9.9 | 29.7
30 | UGUGUGUGGGCAGGAUAUGCAUGAAUAUGUAUGAUGUAGUGUGAUGUAACAUGAGGAUCACCCAUGUAGAAGGGCCGGUGUGUG |  |  | 99.3 | 116
31 | UGUUAUUAGACAGGAUAUUGAAUGUUAAGUAUUAACAUGAGGAUCACCCAUGUAUUUGAUUGGUACAAGAAGGGUCAUGUUUGU | 323 | 659 |  | 
32 | UGUUGAUAGCAGAAGGACAUGAGGAUCACCCAUGUAAGGUUACAAAUAUAUGUAGGAUAUGCUAUUGACUAAGAGUGAGCGUUC |  |  | 8.88 | 39.5
33 | UGUUGUAAUACAGGAUAUCUAUUAUUUUUAUUUAGAGAAGGGUAAUCACAUGAGGAUCACCCAUGUAUAUACGAGGAAGAAGAG | 186 | 182 |  | 
34 | UGUUGUAUUACAGGAUAUCUAGUAUUUUUGUUUAGAGAAGGGUAUUCACAUGAGGAUCACCCAUGUAUAUACGAGGAAGUUGUG | 57.2 | 63.7 |  | 
35 | UGUUGUAUUACAGGAUAUCUAUUGAUUUUAUUUAGAGAAGGGUAUUCACAUGAGGAUCACCCAUGUAUAUACGAGGAAGUUGUG | 54.6 | 62.7 |  | 
36 | UGUUGUAUUACAGGAUAUCUAUUGUUAUUAUUUAGAGAAGGGUAUUCACAUGAGGAUCACCCAUGUAUAUACGAGGAAGUUGUG | 45.3 | 45.5 |  | 
37 | UGUUGUAUUACAGGAUAUCUAUUGUUUUUAAUUAGAGAAGGGUAUUCACAUGAGGAUCACCCAUGUAUAUACGAGGAAGUUGUG | 50.5 | 53.4 |  | 
38 | UGUUGUAUUACAGGAUAUCUGUUAUUUUUAUUUAGAGAAGGGUAUUCACAUGAGGAUCACCCAUGUAUAUACGAGGAAGUUGUG | 57.3 | 61.4 |  | 
39 | UGUUUUCAUGUAGGAUAUGCUUGUCGUAGAUACGCAGAAGGACAUGAGGAUCACCCAUGUUAAUGCUACAGAUUUUAGUUUCUU |  |  | 19.5 | 102
40 | UUAAAUCAUGUAGGAUAUGCAUGGCGAAGCUACGCAGAAGGACAUGAGGAUCACCCAUGUUAAAGCUACCGGAUACGGUGGCAA |  |  | 109 | 195
41 | UUAAAUCAUGUAGGAUAUGCAUGGCGAAGCUACGCAGAAGGACAUGAGGAUCACCCAUGUUAUAGCUACCCAGUUCGGUGGCAA |  |  | 96.1 | 221
42 | UUAAAUCAUGUAGGAUAUGCAUGGCGAAGCUACGCAGAAGGACAUGAGGAUCACCCAUGUUAUAGCUACCGAUAAAGGUGGCAA |  |  | 84.3 | 214
43 | UUAAAUCAUGUAGGAUAUGCAUGGCGAAGCUACGCAGAAGGACAUGAGGAUCACCCAUGUUAUAGCUUCCCAGUUCGGAGGCAA |  |  | 63.8 | 230
44 | UUAAAUCAUGUAGGAUAUGCAUGGCGAAGCUACGCAGAAGGACAUGAGGAUCACCCAUGUUCUAGCGUCUGAGUUCAGAUGCAA |  |  | 20.9 | 41.7
45 | UUAACAUGAGGAUCACCCAUGUAUAGAUCGGUUAAUAGAAGUGAGGAUAUGCUUAAAUUCAGGUAGCAGAAGGCACUGGGUACU | 26.9 | 29.9 |  | 
46 | UUAAGUCAUGUAGGAUAUCCGAGGCGAAGCGUUGGAGAAGGACAUGAGGAUCACCCAUGUUCUAGCGUCUGAGUACAGAUGCAG |  |  | 29.5 | 94.7
47 | UUAAGUUCAGGAUAUGAUGUUUUAAACAUGAGGAUCACCCAUGUAGAUCCUGAAUUAACAUCAGAAGGGAAUAUUU |  |  | 37.5 | 217
48 | UUAAUAAAGUAAGGAUAUACAUGAGGAUCACUCGUAGAAGGUACUAUACAUGAGGAUCACCCAUGUUCCGGUCAGAAGACUGGA | 1100 | 778 |  | 
49 | UUAAUAAGUGUGAGGAUAUGCUGGUCCUUGGAUCAGCAGAAGGCACAUGAGGAUCACCCAUGUACAAUAUAUUA |  |  | 33.6 | 215
50 | UUAAUUAUACAAGGAUAUCUAUUGUUAUUUCGACUUACAUGAGGAUCACCCAUGUUAAUAUAUUUAGAGAAGGUGUAUUUUCAG | 86.8 | 36.5 |  | 
51 | UUAAUUCAUGUAGGAUAUCCGAUGCGAAGCGUUGGAGAAGGACAUGAGGAUCACCCAUGUUCUAGCGUCUGAGUACAGAUGCAA |  |  | 26.9 | 88.5
52 | UUACCUCAUGAGAAGGACAUGAGGAUCACCCAUGUAGGAUAUCAUGGGUCAGUGGAAUUGAAUCUUCGGAUUCAAUAACUCUAC | 140 | 44 |  | 
53 | UUACCUCAUGAGAAGGACAUGAGGAUCACCCAUGUAGGAUAUCAUGGGUCAGUGGAAUUGAAUCUUCGGAUUCAAUAACUCUAU | 114 | 34.5 |  | 
54 | UUACUACAUGAGGAUCACCCAUGUCAGGAUAUUGUCUAUACUUUGGAAUAUGUGUCGAUAAGAAGGGACUGUAU |  |  | 19.9 | 26.2

— the EternaBench riboswitch data
